Measured values as given in ChEMBL document CHEMBL3044834, “Novel protoporphyrinogen oxidase inhibitors: 3H-pyrazolo[3,4-d][1,2,3]triazin-4-one derivatives” (J Agric Food Chem, 2008).

Legend:
Assay type in all cases: functional
[1] = tested on: Digitaria sanguinalis; experiment: Herbicidal activity against Digitaria sanguinalis (hairy crabgrass) assessed as inhibition of fresh weed plant weight at 1500 g/ha using pre-emergence treatment protocol
[2] = tested on: Amaranthus retroflexus; experiment: Herbicidal activity against Amaranthus retroflexus assessed as inhibition of fresh weed plant weight at 1500 g/ha using post-emergence treatment protocol
How it was run: (§1)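 Test compounds made up as emulsions by dissolving in 100 µL N,N-dimethylformamide, then adding a little Tween 20 and water. For post-emergence, weed seedlings at one leaf and one stem were sprayed at the same rates as the pre-emergence test. Fresh weight was recorded 15 days after treatment and expressed as percent inhibition versus controls. All treatments were run in triplicate.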

[3] = tested on: Amaranthus retroflexus; experiment: Herbicidal activity against Amaranthus retroflexus assessed as inhibition of fresh weed plant weight at 1500 g/ha using pre-emergence treatment protocol
[4] = tested on: Brassica rapa subsp. oleifera; experiment: Herbicidal activity against Brassica rapa subsp. oleifera assessed as inhibition of fresh weed plant weight at 187.5 g/ha using post-emergence treatment protocol; how it was run: as §1
[5] = tested on: Brassica rapa subsp. oleifera; experiment: Herbicidal activity against Brassica rapa subsp. oleifera assessed as inhibition of fresh weed plant weight at 375 g/ha using post-emergence treatment protocol; how it was run: as §1
[6] = tested on: Brassica rapa subsp. oleifera; experiment: Herbicidal activity against Brassica rapa subsp. oleifera assessed as inhibition of fresh weed plant weight at 750 g/ha using post-emergence treatment protocol; how it was run: as §1
[7] = tested on: Brassica rapa subsp. oleifera; experiment: Herbicidal activity against Brassica rapa subsp. oleifera assessed as inhibition of fresh weed plant weight at 187.5 g/ha using pre-emergence treatment protocol
[8] = tested on: Brassica rapa subsp. oleifera; experiment: Herbicidal activity against Brassica rapa subsp. oleifera assessed as inhibition of fresh weed plant weight at 375 g/ha using pre-emergence treatment protocol
[9] = tested on: Brassica rapa subsp. oleifera; experiment: Herbicidal activity against Brassica rapa subsp. oleifera assessed as inhibition of fresh weed plant weight at 750 g/ha using pre-emergence treatment protocol
[10] = tested on: Digitaria sanguinalis; experiment: Herbicidal activity against Digitaria sanguinalis (hairy crabgrass) assessed as inhibition of fresh weed plant weight at 1500 g/ha using post-emergence treatment protocol; how it was run: as §1
[11] = tested on: Brassica rapa subsp. oleifera; experiment: Herbicidal activity against Brassica rapa subsp. oleifera assessed as inhibition of fresh weed plant weight at 1500 g/ha using post-emergence treatment protocol; how it was run: as §1
[12] = tested on: Brassica rapa subsp. oleifera; experiment: Herbicidal activity against Brassica rapa subsp. oleifera assessed as inhibition of fresh weed plant weight at 1500 g/ha using pre-emergence treatment protocol
[13] = tested on: Echinochloa crus-galli; experiment: Herbicidal activity against Echinochloa crus-galli (barnyard grass) assessed as inhibition of fresh weed plant weight at 750 g/ha using pre-emergence treatment protocol
[14] = tested on: Amaranthus retroflexus; experiment: Herbicidal activity against Amaranthus retroflexus assessed as inhibition of fresh weed plant weight at 750 g/ha using pre-emergence treatment protocol; how it was run: as §1
[15] = tested on: Amaranthus retroflexus; experiment: Herbicidal activity against Amaranthus retroflexus assessed as inhibition of fresh weed plant weight at 375 g/ha using pre-emergence treatment protocol
[16] = tested on: Digitaria sanguinalis; experiment: Herbicidal activity against Digitaria sanguinalis (hairy crabgrass) assessed as inhibition of fresh weed plant weight at 187.5 g/ha using pre-emergence treatment protocol
[17] = tested on: Amaranthus retroflexus; experiment: Herbicidal activity against Amaranthus retroflexus assessed as inhibition of fresh weed plant weight at 187.5 g/ha using post-emergence treatment protocol; how it was run: as §1
[18] = tested on: Digitaria sanguinalis; experiment: Herbicidal activity against Digitaria sanguinalis (hairy crabgrass) assessed as inhibition of fresh weed plant weight at 750 g/ha using post-emergence treatment protocol; how it was run: as §1
[19] = tested on: Amaranthus retroflexus; experiment: Herbicidal activity against Amaranthus retroflexus assessed as inhibition of fresh weed plant weight at 187.5 g/ha using pre-emergence treatment protocol
[20] = tested on: Amaranthus retroflexus; experiment: Herbicidal activity against Amaranthus retroflexus assessed as inhibition of fresh weed plant weight at 750 g/ha using post-emergence treatment protocol; how it was run: as §1
[21] = tested on: Amaranthus retroflexus; experiment: Herbicidal activity against Amaranthus retroflexus assessed as inhibition of fresh weed plant weight at 375 g/ha using post-emergence treatment protocol; how it was run: as §1
[22] = tested on: Echinochloa crus-galli; experiment: Herbicidal activity against Echinochloa crus-galli (barnyard grass) assessed as inhibition of fresh weed plant weight at 750 g/ha using post-emergence treatment protocol; how it was run: as §1
[23] = tested on: Echinochloa crus-galli; experiment: Herbicidal activity against Echinochloa crus-galli (barnyard grass) assessed as inhibition of fresh weed plant weight at 375 g/ha using post-emergence treatment protocol; how it was run: as §1
[24] = tested on: Echinochloa crus-galli; experiment: Herbicidal activity against Echinochloa crus-galli (barnyard grass) assessed as inhibition of fresh weed plant weight at 187.5 g/ha using post-emergence treatment protocol; how it was run: as §1
[25] = tested on: Digitaria sanguinalis; experiment: Herbicidal activity against Digitaria sanguinalis (hairy crabgrass) assessed as inhibition of fresh weed plant weight at 750 g/ha using pre-emergence treatment protocol
[26] = tested on: Digitaria sanguinalis; experiment: Herbicidal activity against Digitaria sanguinalis (hairy crabgrass) assessed as inhibition of fresh weed plant weight at 375 g/ha using pre-emergence treatment protocol
[27] = tested on: Digitaria sanguinalis; experiment: Herbicidal activity against Digitaria sanguinalis (hairy crabgrass) assessed as inhibition of fresh weed plant weight at 375 g/ha using post-emergence treatment protocol; how it was run: as §1
[28] = tested on: Digitaria sanguinalis; experiment: Herbicidal activity against Digitaria sanguinalis (hairy crabgrass) assessed as inhibition of fresh weed plant weight at 187.5 g/ha using post-emergence treatment protocol; how it was run: as §1
[29] = tested on: Echinochloa crus-galli; experiment: Herbicidal activity against Echinochloa crus-galli (barnyard grass) assessed as inhibition of fresh weed plant weight at 375 g/ha using pre-emergence treatment protocol; how it was run: as §1
[30] = tested on: Echinochloa crus-galli; experiment: Herbicidal activity against Echinochloa crus-galli (barnyard grass) assessed as inhibition of fresh weed plant weight at 187.5 g/ha using pre-emergence treatment protocol; how it was run: as §1
[31] = tested on: Echinochloa crus-galli; experiment: Herbicidal activity against Echinochloa crus-galli (barnyard grass) assessed as inhibition of fresh weed plant weight at 1500 g/ha using pre-emergence treatment protocol
[32] = tested on: Echinochloa crus-galli; experiment: Herbicidal activity against Echinochloa crus-galli (barnyard grass) assessed as inhibition of fresh weed plant weight at 1500 g/ha using post-emergence treatment protocol; how it was run: as §1

SMILES	inhibition at 1500 g/ha [1] [%]	inhibition at 1500 g/ha [2] [%]	inhibition at 1500 g/ha [3] [%]	inhibition at 187.5 g/ha [4] [%]	inhibition at 375 g/ha [5] [%]	inhibition at 750 g/ha [6] [%]	inhibition at 187.5 g/ha [7] [%]	inhibition at 375 g/ha [8] [%]	inhibition at 750 g/ha [9] [%]	inhibition at 1500 g/ha [10] [%]	inhibition at 1500 g/ha [11] [%]	inhibition at 1500 g/ha [12] [%]	inhibition at 750 g/ha [13] [%]	inhibition at 750 g/ha [14] [%]	inhibition at 375 g/ha [15] [%]	inhibition at 187.5 g/ha [16] [%]	inhibition at 187.5 g/ha [17] [%]	inhibition at 750 g/ha [18] [%]	inhibition at 187.5 g/ha [19] [%]	inhibition at 750 g/ha [20] [%]	also measured
C#CCN1C(=O)COc2cc(F)c(-n3nnc4c(cnn4CCC)c3=O)cc21	100	99.6	100	35.4	64.6	70.3	63.4	67.9	82.1	33.9	90.7	98.1	87	100	73.8	80.4	14.6	16.7	37.7	87.8	inhibition at 375 g/ha [21]: 41.5%; inhibition at 750 g/ha [22]: 61%; inhibition at 375 g/ha [23]: 19%; inhibition at 187.5 g/ha [24]: 0.5%; inhibition at 750 g/ha [25]: 93.5%; inhibition at 375 g/ha [26]: 91.3%; inhibition at 375 g/ha [27]: 5.6%; inhibition at 187.5 g/ha [28]: 0%; inhibition at 375 g/ha [29]: 80.1%; inhibition at 187.5 g/ha [30]: 43.7%; inhibition at 1500 g/ha [31]: 95.4%; inhibition at 1500 g/ha [32]: 91.5%
C#CCOc1cc(-n2nnc3nn(CC=C)cc3c2=O)c(F)cc1Cl	79.6	100	100	2.9	18.9	36.6	16.4	25.4	37.3	36.1	70.3	65.8	19.5	93.4	90.2	2.2	22	13.9	41	100	inhibition at 375 g/ha [21]: 100%; inhibition at 750 g/ha [22]: 9.3%; inhibition at 375 g/ha [23]: 0.5%; inhibition at 187.5 g/ha [24]: 0%; inhibition at 750 g/ha [25]: 47.8%; inhibition at 375 g/ha [26]: 6.5%; inhibition at 375 g/ha [27]: 8.3%; inhibition at 187.5 g/ha [28]: 0%; inhibition at 375 g/ha [29]: 0%; inhibition at 187.5 g/ha [30]: 0%; inhibition at 1500 g/ha [31]: 40.9%; inhibition at 1500 g/ha [32]: 20.3%
C=CCOc1cc(-n2nnc3nn(CC=C)cc3c2=O)c(F)cc1Cl	18	100	100	6.3	8.6	32.6	3	13.4	23.9	60.7	60.8	50.7	22.1	100	100	0	36.6	44.4	100	100	inhibition at 375 g/ha [21]: 100%; inhibition at 750 g/ha [22]: 18%; inhibition at 375 g/ha [23]: 16.1%; inhibition at 187.5 g/ha [24]: 14.1%; inhibition at 750 g/ha [25]: 8.7%; inhibition at 375 g/ha [26]: 4.3%; inhibition at 375 g/ha [27]: 33.3%; inhibition at 187.5 g/ha [28]: 22.2%; inhibition at 375 g/ha [29]: 18.4%; inhibition at 187.5 g/ha [30]: 0%; inhibition at 1500 g/ha [31]: 39.6%; inhibition at 1500 g/ha [32]: 35.8%
